In data set [1] the test system is MDA MB 231 cells. The data set can be described thus: MDA MB 231 proliferation MTT assay. The class given is cell-based. The settings on record: for anti-proliferative effect in MDA MB 231: 100 μM, data not shown; for IC50: Homo sapiens, MDA-MB-231, 72 h, read-out: IC50 in MDA MB 231. Summed up: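 MDA MB 231 cells (DMEM, 10% FBS, 37 °C, 5% CO2, split every 3–4 days) were plated at 2000 per well and incubated overnight, then the medium was replaced with test compound for 72 h. MTT was added for 4 h at 37 °C, and formazan was dissolved in DMSO. A570 was read with a 630 nm reference. IC50: 0.78–100 μM, non-linear regression of survival %.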
In general terms: Tetrazolium assays rely on reduction of a dye to a coloured formazan, in cell work by metabolically active cells.

Data set [2] deals with human glioblastoma cell line GBM6. The data set is described as follows: GBM6 proliferation MTT assay. Type of data set: cell-based. The settings on record: for anti-proliferative activity in GBM6: 100 μM, MTT 72 hours after treatment; for IC50: Homo sapiens. Summed up:
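GBM6 cells (DMEM, 10% FBS, 37 °C, 5% CO2) were plated at 1000 per well and incubated overnight, then the medium was replaced with test compound for 72 h. MTT was added for 4 h at 37 °C, and formazan was dissolved in DMSO. A570 was read with a 630 nm reference. Single-dose screen: n = 3, normalised to control. IC50: 0.78–100 μM, non-linear regression of survival %.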

Data set [3] has as its system HCMV (Towne-BAC-GFP strain). The class given is cell-based, human cytomegalovirus. Particulars: HFF-1 cells pre-treated with 10 μM compound for 1 hour, HCMV MOI 3.0. The gist of the method:
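HFF-1 cells were grown in DMEM with 10% FBS, sodium pyruvate and L-glutamine at 37 °C, 5% CO2. They were pre-treated for 1 h with test compound or DMSO control, then infected with Towne-BAC-GFP HCMV. GFP-positive infected cells were quantified by fluorescence microscopy.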

Data set [4] concerns HCMV (Towne-BAC-GFP) strain. Particulars: read-out: reported IC50; reported value used to validate the assay; cited from earlier work.
Data set [5] relates to HFF-1 cells. The data set is described as follows: Cytotoxic assessment on HFF cells by trypan blue exclusion assay. Type of data set: cell-based, human. The settings on record: 2× the IC50 concentrations, maintained on cells for 5 days. Summed up:
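Confluent HFF-1 cells (DMEM, 10% FBS, 37 °C, 5% CO2) were treated with test compound or left untreated, then infected with HCMV (MOI 3.0) or left uninfected. At day 5, cells were trypsinised and mixed 1:1 with 0.4% trypan blue. Percent viable cells was read on an automated cell counter. Three independent experiments, SEM.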

The mark [6] stands for this setting: GBM6, 72 h, read-out: IC 50 in GBM6.
Setting [7] is: GBM6, read-out: IC50 (highest cytotoxicity).

Here are results for 8 compounds from paper PMC9056317 (RSC Advances, 2020).

Where two headings read alike, the source gives them in different places.

`FC1C(c2ccc(Br)cc2)=NOC12CCCCO2` (stereo not drawn) [4l, 3-(4-Bromophenyl)-4-fluoro-1,6-dioxa-2-azaspiro[4.5]dec-2-ene]: the “anti-proliferative effect in MDA MB 231” value in data set [1] is “highest anti-proliferative effect”. In addition, the results for the IC50 in data set [1], in data set [2] (setting [6]) and in data set [2] (setting [7]) were 68.2 µM, 36.1 µM and 36 to 80 µM, respectively. In addition, in data set [2], the “anti-proliferative activity in GBM6” value is reported as “robust anti-proliferative activity”.

As for `FC1C(c2ccccc2)=NOC12CCCCO2` (stereo not drawn) [4i, 4-Fluoro-3-phenyl-1,6-dioxa-2-azaspiro[4.5]dec-2-ene], the “reduction in GFP levels (mean fluorescence intensity, MFI)” value (shortened to “reduction in GFP levels”) in data set [3] is on record as “significant reduction in MFI”.

Regarding `O=C1CCC2(ON=C(c3c(Cl)cccc3Cl)C2F)O1` (stereo not drawn) [5f, 3-(2,6-Dichlorophenyl)-4-fluoro-1,6-dioxa-2-azaspiro[4.4]non-2-en-7-one], in data set [1], the “anti-proliferative effect in MDA MB 231” value was “highest anti-proliferative effect”. In addition, the IC50 was 79.8 µM in data set [1], 43.2 µM in data set [2] (setting [6]) and 36 to 80 µM in data set [2] (setting [7]). The “anti-proliferative activity in GBM6” value in data set [2] is given as “robust anti-proliferative activity”.

On to `Nc1nc(O)c2ncn(COC(CO)CO)c2n1` [GCV, ganciclovir], for which the IC50 in data set [4] was 5.2 µM.

As to `FC1C(c2ccc(Cl)cc2)=NOC12CCCO2` (stereo not drawn) [4d, 3-(4-Chlorophenyl)-4-fluoro-1,6-dioxa-2-azaspiro[4.4]non-2-ene], the “reduction in GFP levels” value in data set [3] was “significant reduction in MFI”. Besides, the “cytotoxicity on HFF cells” value in data set [5] was “did not show significant cytotoxicity”.

In the case of `O=[N+]([O-])c1ccc(C2=NOC3(CCCCO3)C2F)cc1` (stereo not drawn) [4o, 4-Fluoro-3-(4-nitrophenyl)-1,6-dioxa-2-azaspiro[4.5]dec-2-ene], the “reduction in GFP levels” value in data set [3] was “significant reduction in MFI”.

As for `FC1C(c2ccc(C(F)(F)F)cc2)=NOC12CCCCO2` (stereo not drawn) [4n, 4-Fluoro-3-(4-(trifluoromethyl)phenyl)-1,6-dioxa-2-azaspiro[4.5]dec-2-ene], the “reduction in GFP levels” value in data set [3] was “significant reduction in MFI”. Further, the “cytotoxicity on HFF cells” value in data set [5] is “did not show significant cytotoxicity”.

On to `O=[N+]([O-])c1ccc(C2=NOC3(CCCO3)C2F)cc1` (stereo not drawn) [4h, 4-Fluoro-3-(4-nitrophenyl)-1,6-dioxa-2-azaspiro[4.4]non-2-ene], for which the “reduction in GFP levels” value in data set [3] is “significant reduction in MFI”.
